Assay outcomes as filed in PubChem BioAssay.
In the library only some 3.8% were active in any assay of this set; here they are far more common.
MC4R antagonist = antagonists of human melanocortin 4 receptor (MC4R); P32245; MC4R-expressing cells, MTII-stimulated cAMP, LANCE TR-FRET; inhibition, % at 6.5 µM; 360,000 tested, 0.48% active;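 active means inhibition above its plate's cutoff, the mean of tested wells on that plate plus 3 SD, cut at about 29% in these data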;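 further: 0% = Melanotan II alone and 100% = Melanotan II plus saturating MCL0020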
Target sequence (P32245 whole entry, looked up): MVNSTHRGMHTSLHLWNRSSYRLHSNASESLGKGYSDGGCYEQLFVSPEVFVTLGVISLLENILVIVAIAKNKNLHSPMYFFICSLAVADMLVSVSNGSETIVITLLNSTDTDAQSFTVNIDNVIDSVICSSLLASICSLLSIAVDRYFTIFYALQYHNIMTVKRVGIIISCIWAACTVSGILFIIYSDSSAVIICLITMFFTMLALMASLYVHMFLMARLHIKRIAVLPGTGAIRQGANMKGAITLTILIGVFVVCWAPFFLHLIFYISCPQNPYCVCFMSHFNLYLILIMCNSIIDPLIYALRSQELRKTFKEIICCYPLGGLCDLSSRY
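Assay system: human MC4R-expressing U2OS cells; reagent: Melanotan II stimulation of cells; dosing: 6.5 µM single dose; timing: compound 30 min, challenge 1 h, detection 1 h; signal: TR-FRET cAMP assay; replicates: one well per compound, no replicates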
ANO1 block = blocks the mouse calcium-activated chloride channel TMEM16A; Q8BHY3; HEK293 TMEM16A/YFP iodide influx fluorescence, ionomycin; normalized B-score (activity score, 25-100; higher = stronger inhibition) at 10 µM; 310,000 tested, 1.2% active; AID 588511;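 active means ratio plate-corrected score three or more library SD toward inhibition, starting fluorescence score within five deviations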;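 further: score derived from kinetic fluorescence span divided by baseline fluorescence per well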
TMEM16A act = mouse TMEM16A channel activation, primary screen. 340,000 tested, 0.3% active. HEK293 TMEM16A/YFP-H148Q/I152L, iodide quench fluorescence; hits give low values. AID 623877. B-score at 10 µM;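 active means fluorescence-ratio B-score plate-corrected deviation score at least 3 library SD below zero, with starting fluorescence score within 5 deviations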;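 further: channel opened by trigger with iodide after compound preincubation; score built on the fluorescence ratio of max minus min over baseline; more negative score means more quench and so TMEM16A activation or potentiation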
MC4R barr agon = agonists of human melanocortin 4 receptor (MC4R) beta-arrestin. P32245. U2OS MC4R beta-arrestin complementation, luminescence; percent of melanotan II response, DMSO zero. activation, % at 8.9 µM. 360,000 tested, 0.98% active. AID 540308;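 active means activation above a per-plate cutoff, the mean activation of sample wells on that plate plus 3 SD, cut at about 8% in these data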
CSC inhib = cancer stem cell inhibition; cancer stem cell-like cells viability, luminescence; AID 2717; 300,000 tested, 1.1% active; inhibition, % at 7.5 µM; in the data active means inhibition above about 75%; tested in HMLE shEcad cells
Beta apoptosis = beta cell apoptosis inhibition | INS-1E cytokine-induced death, ATP luminescence, 48 h; percent of positive-control rescue, neutral wells zero | protection from apoptosis, % (test concentration not listed) | 300,000 tested, 0.8% active;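 active means Every replicate reaches about 75%, or at least half do and their mean reaches it too, limit read from the data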;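 further: 0% = cytokine-treated negative control wells and 100% = positive control rescue; higher means more ATP so stronger rescue from cytokine killing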
Numbers without * were called inactive; i = inactive; / = not tested or not shown.

SMILES | MC4R antagonist | ANO1 block | TMEM16A act | MC4R barr agon | CSC inhib | Beta apoptosis
CCSc1nsc(NC(=O)Nc2cccc(F)c2)n1 | -2 | 100* | i | 2 | 93* | /
CCOC(=O)c1c(NC(=O)c2nn(CC)cc2Br)sc2c1CCCCC2 | 2 | i | i | 1 | 85* | 7
Cc1oc2c(CN3CCC(C)CC3)c(O)ccc2c(=O)c1-c1ccccc1 | 0 | i | i | -2 | -12 | 2
CCCCCCc1cc2cc(C(=O)Nc3ccccc3)c(=O)oc2cc1O | 4 | i | i | 0 | 100* | 112*
O=[N+]([O-])c1ccc(S(=O)(=O)CC(CN2CCCCC2)N2CCCCC2)cc1 (stereo unspecified) | 13 | i | i | -5 | 78* | 0
CCOC(=O)c1c2c(n(C)c1C)C(=O)C(=O)c1ccc(Br)cc1-2 | -2 | i | i | -1 | 121* | 57
CCc1cc(-c2[nH]ncc2-c2nc3ccccc3n2C)c(O)cc1O | -14 | i | i | 2 | 5 | -1
CCN(CC)Cc1cc2ccccc2c2c1COC2 | 13 | 25* | i | 0 | -2 | /
COc1ccc(NS(=O)(=O)c2ccc(N3CCOCC3)c(N)c2)cc1 | 8 | / | i | -1 | 26 | 76*
CCOc1cc(CN2CCc3c([nH]c4ccccc34)C2)ccc1OC | 1 | i | i | -1 | -2 | 0
Cc1cccc(-c2cc(C(=O)Nc3ccncc3)c3ccccc3n2)c1 | 5 | / | i | 12* | / | /
O=C1C(C2=NC(c3ccccn3)C3C(=O)N(c4ccc(OC(F)(F)F)cc4)C(=O)C23)=C(O)c2ccccc21 (stereo unspecified) | 3 | i | i | 1 | 30 | 81*
COc1ccc(NC(=O)COc2ccccc2Cc2ccccc2)cc1S(=O)(=O)N1CCOCC1 | 7 | / | i | 0 | / | /
CCCc1cc(=O)oc2cc(OC(C)C(=O)NC3CC(C)(C)NC(C)(C)C3)ccc12 (stereo unspecified) | 9 | i | i | -2 | -5 | -4
COc1ccc(-c2csc(NC(=O)CSCc3c(C)noc3C)n2)c(OC)c1 | 2 | i | i | 0 | -10 | 5
C[n+]1c(-c2ccccc2)cc2c(=Cc3ccc([N+](=O)[O-])cc3)c3ccccc3n21 | -13 | / | i | 0 | / | /
CCNNC(=O)C(O)(Cc1ccccc1)Cc1ccccc1 | 6 | i | / | -2 | -4 | 0
Cc1ccc(-c2cc(C(=O)NCc3cccnc3)no2)cc1 | 1 | i | i | -2 | -5 | 1
CC(=O)N(Cc1ccc(F)cc1)C1=C(NCCc2ccccc2)C(=O)c2ccccc2C1=O | -1 | i | i | -1 | -9 | 106*
COc1ccc(C(=O)Nc2ccccc2)cc1NC(=O)c1ccc([N+](=O)[O-])cc1 | -3 | i | -7.2* | -3 | -9 | 11
FC(F)Sc1ccc(NC(=S)NCc2ccccc2)cc1 | 10 | i | i | 2 | 4 | -3
C=CCOc1cccc(/C=C2\C(=O)N(Cc3ccc(C)cc3)C(C)=C2C(=O)OC)c1 | 13 | i | i | -2 | 85* | 12
Cc1ccc(F)c(C2C3C=CCC(c4cccc(-c5ccc(N(C)C)cc5)c4)C3C(=O)N2Cc2ccccc2)c1 (stereo unspecified) | 5 | i | i | 1 | 21 | 0
Cc1ncoc1C(=O)NC1CCCc2c1cnn2-c1ccc(C(C)(C)C)cc1 (stereo unspecified) | 8 | / | i | -2 | / | /
COc1c2c(c(C)c3c1C(=O)OC3)O[C@@]1(C)CC[C@@]3(O)C(C)(C)OC(=O)CC[C@]3(C)[C@H]1C2 | 3 | i | i | 0 | -11 | 0
SMILES | MC4R antagonist | ANO1 block | TMEM16A act | MC4R barr agon | CSC inhib | Beta apoptosis
COc1cccc(C2=NOC(C(=O)NC(C)C)C2)c1 (stereo unspecified) | 5 | 25* | i | -1 | -6 | -6
NS(=O)(=O)c1ccc(CNC(=O)c2ccc(S(=O)(=O)NCc3ccco3)cc2)cc1 | -2 | / | i | -1 | -10 | -2
Cc1c(CC(=O)O)c(=O)oc2c(C)c(OCc3nn[nH]n3)ccc12 | 2 | i | -4.9* | 0 | 2 | -2
CC1(C(=O)NS(=O)(=O)c2ccccc2)CCN1C(=O)CC1CCCCC1 (stereo unspecified) | 0 | / | / | -2 | / | /
COc1ccc(CC(=O)Nc2cccc(-c3csc(C)n3)c2)cc1 | 2 | i | i | 0 | -4 | 1
O=C(/C=C/c1ccccc1[N+](=O)[O-])c1ccccc1Br | 6 | i | i | 4 | 84* | -7
O=C(O)Cn1cnc2c(OCc3ccccc3)ncnc21 | -5 | / | i | -2 | / | -5
COc1ccccc1S(=O)(=O)N(C)C[C@H]1Oc2cc(C#CCC3CCCC3)ccc2S(=O)(=O)N([C@H](C)CO)C[C@H]1C | -3 | / | / | 1 | / | /
C=CCSc1nnc(NC(=O)CCNC(=O)c2ccccc2Cl)s1 | 5 | / | / | -1 | / | /
CCN(CC)S(=O)(=O)c1ccc(C)c(C)c1 | 4 | i | i | -1 | 0 | -4
CC(=O)Nc1ccc(NC(=O)COc2cc(O)c3c(c2)OC(C)(C)CC3=O)cc1 | 16 | i | i | 0 | -6 | -2
O=C1c2ccccc2C(=O)N1CCCCc1cn(C[C@H]2CC[C@@H]([C@@H]3CC[C@H](Cn4cc(CCCCN5C(=O)c6ccccc6C5=O)nn4)O3)O2)nn1 | 21 | / | i | -1 | -12 | 0
C=CCn1c(SCC(=O)NCC2CCCO2)nc2c([nH]c3ccccc32)c1=O (stereo unspecified) | -11 | i | i | -1 | 3 | 1
C[n+]1c2n(c3ccccc31)N=C(c1ccc(-c3ccccc3)cc1)CS2 | -3 | i | i | -1 | 39 | 108*
COC(=O)c1ccccc1NCc1cc(=O)oc2cc(O)c(O)cc12 | 17 | i | i | -4 | 92* | 1
COc1cccc(N(C(=O)CCl)C(C(=O)NCCc2ccccc2)c2cccs2)c1 (stereo unspecified) | 5 | i | i | 3 | 67 | 2
COc1ccccc1-c1nnc2sc(-c3ccc(N(C)C)cc3)nn12 | -22 | i | i | 2 | 54 | -1
CCCOc1ccc(CNC(=S)Nc2ccccc2)cc1Cl | -4 | i | i | 5 | 5 | -1
CCCc1cc(=O)oc2cc(C)cc(OCC(=O)Nc3cccnc3)c12 | -18 | i | i | 0 | -5 | 12
c1ccc(-c2csc3ncnc(NCC4COc5ccccc5O4)c23)cc1 (stereo unspecified) | -26 | i | i | -1 | 50 | 127*
